Assay outcomes deposited in PubChem by several laboratories.
This is a sample that favours compounds with a hit; in the whole collection about 1.5% have one here.
CHT PAM: human CHT allosteric activation. Q9GZV3. CHT-expressing cells, membrane potential dye, choline EC20; hits give high values; LV-AA mutant CHT in HEK293 cells. B-score at 10 µM. actives 0.49% (n = 310,000);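 active = initial fluorescence not abnormally high and integrated response B-score, plate-corrected, over 3 SD above library mean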
CHT block: human CHT choline transport inhibition. Q9GZV3. CHT-expressing cells, membrane potential dye, choline response; hits give low values. B-score at 10 µM. actives 0.86% (n = 310,000). AID 488975;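 active = B-score over 3 SD under the library average, and starting fluorescence ratio not unusually high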;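 also: choline stimulus applied at its EC90 after an EC20 pre-addition; B-score computed on integrated fluorescence ratio after choline addition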
T cell modulator: modulates CD8 T cell binding to vesicles; 2C CD8+ T cell-vesicle binding, flow cytometry; hits give low values; response (vesicle binding), % at 7 µM; actives 0.068% (n = 330,000); AID 2052;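 active = response, share of CD8 T cells binding vesicles, and their 90th percentile fluorescence all below set limits, cut at about 80% in these data, passing the limit was not always enough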;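 also: values below 100% mean blocked vesicle binding to the CD8+ T cells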
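Read-out – percent CD8+ FL2 mean versus row control · System – murine 2C transgenic CD8+ T lymphocytes · Times – 1.5 h cell–vesicle binding at 37 °C, then 20 min icy labelling · Control set – naked vesicles low, QL9 vesicles with vehicle high · Detection – cytometric PE anti-B7-1 and Alexa647 anti-CD8 signals after 1% paraformaldehyde fixation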
VLA-4 inh: inhibition in a human VLA-4 binding assay | P13612 | VLA-4 expressing cells, ligand binding flow cytometry | inhibition, % (about 7 µM as worked out from the volumes in the protocol) | actives 0.2% (n = 330,000); in the data active = inhibition above about 50%
Target sequence (P13612 whole entry, looked up): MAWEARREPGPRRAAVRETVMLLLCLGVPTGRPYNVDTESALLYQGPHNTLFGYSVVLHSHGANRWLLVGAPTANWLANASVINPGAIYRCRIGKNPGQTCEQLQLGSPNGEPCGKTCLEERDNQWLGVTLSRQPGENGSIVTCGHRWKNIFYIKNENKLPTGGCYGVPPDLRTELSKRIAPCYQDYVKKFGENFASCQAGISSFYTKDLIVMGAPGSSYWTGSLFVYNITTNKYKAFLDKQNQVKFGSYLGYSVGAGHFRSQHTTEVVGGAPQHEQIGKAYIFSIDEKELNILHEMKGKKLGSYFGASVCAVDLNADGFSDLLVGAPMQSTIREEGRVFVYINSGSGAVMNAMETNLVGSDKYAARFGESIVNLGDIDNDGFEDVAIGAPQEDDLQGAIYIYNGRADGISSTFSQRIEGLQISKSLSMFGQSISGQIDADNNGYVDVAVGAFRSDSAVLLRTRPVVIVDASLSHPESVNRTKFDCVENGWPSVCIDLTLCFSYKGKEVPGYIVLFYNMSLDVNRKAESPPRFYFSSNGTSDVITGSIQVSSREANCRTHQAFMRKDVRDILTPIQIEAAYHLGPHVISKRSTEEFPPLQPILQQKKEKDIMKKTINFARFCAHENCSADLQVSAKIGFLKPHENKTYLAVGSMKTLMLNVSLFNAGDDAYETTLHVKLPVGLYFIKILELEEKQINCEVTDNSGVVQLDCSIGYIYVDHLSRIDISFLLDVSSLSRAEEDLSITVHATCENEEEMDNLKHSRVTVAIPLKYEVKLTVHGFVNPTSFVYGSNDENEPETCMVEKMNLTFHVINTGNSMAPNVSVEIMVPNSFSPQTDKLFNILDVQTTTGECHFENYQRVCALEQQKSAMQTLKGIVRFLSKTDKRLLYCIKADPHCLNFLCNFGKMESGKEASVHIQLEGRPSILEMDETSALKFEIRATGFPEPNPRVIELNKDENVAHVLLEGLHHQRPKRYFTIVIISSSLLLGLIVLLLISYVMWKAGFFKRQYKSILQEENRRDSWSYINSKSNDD
CHT block conf: human CHT inhibition, confirmatory screen. actives 70% (n = 2,400). shares compounds with CHT block. CHT activity remaining % of control (hits give low values), % at 10 µM. CHT-expressing cells, choline membrane potential dye; LV-to-AA substituted CHT, HEK293 cells;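 active = choline transporter activity left, mean of duplicates at 10 µM, below buffer-only control mean minus 3 SD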;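 also: depolarization triggered by choline at its EC90 following an EC20 pre-addition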
HEK293 CHT ctr: counter-screen for CHT inhibitors: effect in parental HEK293 cells. shares compounds with CHT block. membrane potential dye, choline response; active = decrease or increase beyond buffer ±3SD. membrane potential ratio readout (active if shifted either direction beyond buffer ±3SD; no single direction) at 10 µM. actives 4% (n = 2,400). AID 493222;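 also: parental cells lack the transporter so any hit is non-specific; ratio is peak minus trough fluorescence over baseline after EC90 choline challenge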
Large screens that a line does not name were inactive (follow-up assays come after a bar, where shown).

CCc1ccc(S(=O)(=O)NCc2cn3cccc(C)c3n2)s1	CHT block -5.4 | CHT block conf 45% | HEK293 CHT ctr inactive
O=C(COC(=O)Cc1cccs1)Nc1ccccc1Cl	CHT block -5.5 | CHT block conf inactive | HEK293 CHT ctr inactive
COc1ccc(/C=C/C(=O)OCC(=O)Nc2ccc(N3CCOCC3)cc2)cc1OC	CHT block -5 | CHT block conf inactive | HEK293 CHT ctr inactive
O=C(Nc1nc2ccc(S(=O)(=O)N3CCCCC3)cc2s1)c1cccnc1	CHT block -5.5 (no result: T cell modulator) | CHT block conf 49% | HEK293 CHT ctr inactive
CN1C(=O)C(CC(=O)NCCc2ccccc2)N(NC(=O)c2ccc(Cl)cc2)C1=S (centres undefined)	CHT block -12 | CHT block conf inactive | HEK293 CHT ctr inactive
Cc1cc(N2CCOCC2)nc2ccc(NC(=O)CCC(=O)N3CCC(C)CC3)cc12	none
CCc1nnc(NS(=O)(=O)c2ccc(NC(=O)/C=C/c3ccccc3Cl)cc2)s1	CHT block -5.6 | CHT block conf 51% | HEK293 CHT ctr inactive
Cc1nn(CC2CC2)c(=O)n1-c1ccc(Oc2ccccc2)cc1	CHT block -12 | CHT block conf 59% | HEK293 CHT ctr inactive
CCOC(=O)C(NC(C)=O)(NC(C)C)C(F)(F)F (centres undefined)	none
Cc1cccc(N2CCN(C(=O)c3ccc(CNc4c(N5CCC(C)CC5)c(=O)c4=O)cc3)CC2C)c1 (centres undefined)	CHT block -5.4 | CHT block conf 70% | HEK293 CHT ctr inactive
CN(C)S(=O)(=O)c1ccc(NC(=O)Cc2ccc(S(=O)(=O)N3CCOCC3)s2)cc1	none
COc1ccc(C(=O)Nc2nc3nccc(-c4ccccc4)n3n2)cc1	CHT block -6.4 | CHT block conf inactive | HEK293 CHT ctr inactive
Cc1nc2ccccc2n1CSc1ccccc1	none | CHT block conf inactive | HEK293 CHT ctr inactive
COc1ccccc1C(=O)Nc1onc(C)c1C#N	CHT block -6.4 | CHT block conf inactive | HEK293 CHT ctr inactive
CCc1cc(=O)oc2c(CNCc3ccc(OC)cc3OC)c(O)c(Cl)cc12	none
COc1ccc(-c2[nH]ncc2CNCCn2cccn2)c(F)c1	none
Cc1noc(NC(=O)c2ccccc2)c1C#N	none
O=C(Nc1ccc(OCc2ccccc2)cc1)Nc1ccccc1C(=O)NCCCN1CCOCC1	CHT block -5 | CHT block conf 44% | HEK293 CHT ctr inactive
c1ccc(-c2ccnc3ncnn23)nc1	none
Cc1ccc(-c2cc(C(=O)OCC(=O)N(C)c3c(N)n(Cc4ccccc4)c(=O)[nH]c3=O)c3ccccc3n2)o1	none
CC(=O)c1ccc(N2CCN(C(=O)c3cc(-c4cccnc4)nc4ccc(Br)cc34)CC2)cc1	none (no result: CHT block)
COc1cc(C(=O)NC(=S)NNC(=O)[C@H]2C[C@@H]2c2ccccc2)cc(OC)c1OC	CHT block -5.9 | CHT block conf 48% | HEK293 CHT ctr inactive
CCOc1cc(/C=C2\N=C(SC)SC2=O)cc([N+](=O)[O-])c1OC(C)=O	CHT block -5.2 | CHT block conf 65% | HEK293 CHT ctr inactive
O=C(Cc1ccc(S(=O)(=O)N2CCOCC2)s1)Nc1ccc(N2CCOCC2)cc1	CHT block -5.1 | CHT block conf inactive | HEK293 CHT ctr inactive
O=C1NC(=O)/C(=C\c2ccc(O)cc2O)S1	none
CC1CN(C(=O)CCC(=O)NC(C)c2ccccc2)c2cc(Cl)ccc2O1 (centres undefined)	none | CHT block conf 24% | HEK293 CHT ctr inactive
O=C1NC(=O)/C(=C/c2cccc3ccccc23)S1	CHT block -5 | CHT block conf 62% | HEK293 CHT ctr inactive
CC(NC(=O)Cc1ccc(S(=O)(=O)N2CCOCC2)s1)c1ccc(Cl)c(Cl)c1 (centres undefined)	CHT block -7.1 | CHT block conf 57% | HEK293 CHT ctr inactive
CCOC(=O)c1sc2nc3c(SCCC#N)cc(C(=O)c4cc(F)ccc4O)cn3c(=O)c2c1C	none
CC(C)Oc1ccc(-c2nc(NCC3CCCO3)c3ccccc3n2)cc1 (centres undefined)	none
CCOC(=O)N1CCN(C(=O)COC(=O)c2oc3ccc(OC)cc3c2C)CC1	none
COc1ccc([C@H]2CC(=O)C=C(c3c(OC)cccc3OC)C2)cc1	none (no result: CHT PAM, CHT block)
